Experimental findings from ChEMBL document CHEMBL1275301, “Antihypertensive activity of newer 1,4-dihydro-5-pyrimidine carboxamides: synthesis and pharmacological evaluation” (2010) are described below.

For test [1], the system named is Rattus norvegicus. Kind of test: Antihypertensive activity against DOCA-salt induced hypertension in albino rat assessed as reduction in systolic blood pressure at 10 mg/kg, po after 300 mins by tail-cuff method. It is filed as functional. To be noted: Artery, 5 h. The gist of the method:
(§1)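 Rats given DOCA 20 mg/kg s.c. twice weekly in olive oil for 4 weeks, with 1% w/v NaCl as drinking water, reaching systolic 160–180 mm Hg. Rats were trained in restrainer and tail-cuff sessions. Compounds in 0.5% CMC were dosed at 10 mg/kg by oral feeding needle, with vehicle and nifedipine groups. BP was read before dosing and after, with the tail warmed at 37 °C for 2–5 min. Each compound was run three times in one week and readings averaged.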

Test [2] has as its system Rattus norvegicus. Kind of test: Antihypertensive activity against DOCA-salt induced hypertension in albino rat assessed as reduction in systolic blood pressure at 10 mg/kg, po after 60 mins by tail-cuff method. It is filed as functional. As to conditions: Artery, 1 h. The gist of the method: as §1
The test system of test [3] is Rattus norvegicus. Kind of test: Antihypertensive activity against DOCA-salt induced hypertension in albino rat assessed as reduction in systolic blood pressure at 10 mg/kg, po after 360 mins by tail-cuff method. As to conditions: Artery, 6 h. It is filed as functional. A digest of the protocol:
as §1

Test [4] relates to Rattus norvegicus. Kind of test: Antihypertensive activity against DOCA-salt induced hypertension in albino rat assessed as reduction in systolic blood pressure at 10 mg/kg, po after 30 mins by tail-cuff method. It is filed as functional. As to conditions: Artery, 0.5 h. A digest of the protocol: as §1
For test [5], the system named is Rattus norvegicus. Kind of test: Antihypertensive activity against DOCA-salt induced hypertension in albino rat assessed as reduction in systolic blood pressure at 10 mg/kg, po after 240 mins by tail-cuff method. It is filed as functional. To be noted: Artery, 4 h. The gist of the method: as §1
Test [6] relates to Rattus norvegicus. Kind of test: Antihypertensive activity against DOCA-salt induced hypertension in albino rat assessed as reduction in systolic blood pressure at 10 mg/kg, po up to 360 mins by tail-cuff method. It counts as functional, organism-based. On the set-up: dose 10 mg/kg. As to conditions: Artery. A digest of the protocol:
as §1

The subject of test [7] is Rattus norvegicus. Kind of test: Antihypertensive activity against DOCA-salt induced hypertension in albino rat assessed as reduction in systolic blood pressure at 10 mg/kg, po after 120 mins by tail-cuff method. It counts as functional. To be noted: Artery, 2 h. A digest of the protocol: as §1
Test [8] concerns Rattus norvegicus. Kind of test: Antihypertensive activity against DOCA-salt induced hypertension in albino rat assessed as reduction in systolic blood pressure at 10 mg/kg, po after 720 mins by tail-cuff method. It is filed as functional. As to conditions: Artery, 12 h. The gist of the method: as §1
For test [9], the system named is Rattus norvegicus. Kind of test: Antihypertensive activity against DOCA-salt induced hypertension in albino rat assessed as reduction in systolic blood pressure at 10 mg/kg, po after 600 mins by tail-cuff method. To be noted: Artery, 10 h. It is filed as functional. The gist of the method: as §1
The test system of test [10] is Rattus norvegicus. Kind of test: Antihypertensive activity against DOCA-salt induced hypertension in albino rat assessed as reduction in systolic blood pressure at 10 mg/kg, po after 15 mins by tail-cuff method. It counts as functional. To be noted: Artery, 0.25 h. The gist of the method: as §1
The test system of test [11] is Rattus norvegicus. Kind of test: Antihypertensive activity against DOCA-salt induced hypertension in albino rat assessed as reduction in systolic blood pressure at 10 mg/kg, po after 180 mins by tail-cuff method. It is filed as functional. To be noted: Artery, 3 h. The gist of the method: as §1
Test [12] has as its system Rattus norvegicus. Kind of test: Antihypertensive activity against DOCA-salt induced hypertension in albino rat assessed as reduction in systolic blood pressure at 10 mg/kg, po after 900 mins by tail-cuff method. It counts as functional. To be noted: Artery, 15 h. The gist of the method: as §1

Molecules are shown by their SMILES. Calls of active or inactive are those of the source. No cut-off for these calls is given here.

As usually defined, the inhibition in vivo is how much of the control response was suppressed. In the case of `COc1ccc(C2N=C(SCc3ccccc3Cl)NC(C)=C2C(=O)Nc2ccc(Br)cc2)cc1` (centres undefined), the inhibition in vivo at 10 mg/kg with Rattus norvegicus [1] is 17.9%; in the test with Rattus norvegicus [2], 6.7%; with Rattus norvegicus [3] it was 20.6%; in the test with Rattus norvegicus [4], 4.6%; in the test with Rattus norvegicus [5], 15.4%; in the test on Rattus norvegicus [7], 8.2%. Also, the inhibition in vivo at 10 mg/kg with Rattus norvegicus [8] came to 10.8%; in the test on Rattus norvegicus [9], 13.3%; in the test on Rattus norvegicus [10], 3.1%; in the test on Rattus norvegicus [11] it was 11.3%; in the test on Rattus norvegicus [12], 7.2%. Also, in the test with Rattus norvegicus [6], the result was Active.

On to `CC1=C(C(=O)Nc2ccc(Br)cc2)C(c2ccc(Cl)cc2Cl)N=C(SCc2ccccc2Cl)N1` (centres undefined), for which the inhibition in vivo at 10 mg/kg in the test on Rattus norvegicus [1] worked out at 36.4%; in the test with Rattus norvegicus [2], 11.8%; in the test with Rattus norvegicus [3] it was 38.1%; in the test on Rattus norvegicus [4], 5.7%; in the test on Rattus norvegicus [5], 28.7%; with Rattus norvegicus [7], 16%. For the same molecule, the inhibition in vivo at 10 mg/kg in the test on Rattus norvegicus [8] is 20.6%; in the test with Rattus norvegicus [9], 24.6%; in the test with Rattus norvegicus [10] it was 3.1%; in the test with Rattus norvegicus [11] it was 22.2%; in the test with Rattus norvegicus [12], 16.4%. In addition, the outcome in the test on Rattus norvegicus [6] was Active.

As to `CC1=C(C(=O)Nc2ccc([N+](=O)[O-])cc2)C(c2ccc(Br)cc2)N=C(SCc2cccc(Cl)c2)N1` (centres undefined), the inhibition in vivo at 10 mg/kg came out at 9.2% in the test on Rattus norvegicus [1]; 4.1% with Rattus norvegicus [2]; 7.2% in the test on Rattus norvegicus [3]; 2.6% with Rattus norvegicus [4]; 11.8% in the test on Rattus norvegicus [5]; 6.7% in the test with Rattus norvegicus [7]. The inhibition in vivo at 10 mg/kg worked out at 2.6% with Rattus norvegicus [8]; 5.1% with Rattus norvegicus [9]; 2.1% in the test on Rattus norvegicus [10]; 9.3% with Rattus norvegicus [11]; 2.6% in the test with Rattus norvegicus [12]. For the same molecule, in the test with Rattus norvegicus [6], the result was Active.

With `CC1=C(C(=O)Nc2ccc([N+](=O)[O-])cc2)C(c2cccc([N+](=O)[O-])c2)N=C(SCc2ccc(F)cc2)N1` (centres undefined), the inhibition in vivo at 10 mg/kg in the test on Rattus norvegicus [1] was found to be 27.2%; in the test on Rattus norvegicus [2], 7.2%; in the test with Rattus norvegicus [3], 36.1%; in the test on Rattus norvegicus [4] it was 4.1%; in the test with Rattus norvegicus [5], 22.6%; in the test with Rattus norvegicus [7] it was 13.4%. Also, the inhibition in vivo at 10 mg/kg was found to be 20.1% in the test on Rattus norvegicus [8]; 30.3% with Rattus norvegicus [9]; 2.6% in the test with Rattus norvegicus [10]; 17.5% with Rattus norvegicus [11]; 15.4% in the test with Rattus norvegicus [12]. Further, the result with Rattus norvegicus [6] was Active.

Consider `COc1ccc(C2N=C(SCc3ccccc3Cl)NC(C)=C2C(=O)Nc2ccc(F)cc2)cc1OC` (centres undefined), for which the inhibition in vivo at 10 mg/kg amounted to 35.9% in the test on Rattus norvegicus [1]; 11.8% in the test with Rattus norvegicus [2]; 39.2% with Rattus norvegicus [3]; 6.2% in the test on Rattus norvegicus [4]; 30.3% with Rattus norvegicus [5]; 17% in the test on Rattus norvegicus [7]. Further, the inhibition in vivo at 10 mg/kg is 23.2% with Rattus norvegicus [8]; 30.3% with Rattus norvegicus [9]; 2.6% in the test on Rattus norvegicus [10]; 25.3% in the test on Rattus norvegicus [11]; 21% in the test with Rattus norvegicus [12]. The outcome in the test with Rattus norvegicus [6] was Active.

With `COc1ccc(C2N=C(SCc3ccc(Cl)cc3)NC(C)=C2C(=O)Nc2ccc(F)cc2)cc1OC` (centres undefined), the inhibition in vivo at 10 mg/kg stood at 31.3% with Rattus norvegicus [1]; 10.3% with Rattus norvegicus [2]; 37.1% with Rattus norvegicus [3]; 5.7% in the test on Rattus norvegicus [4]; 24.1% in the test with Rattus norvegicus [5]; 15.5% with Rattus norvegicus [7]. Moreover, the inhibition in vivo at 10 mg/kg in the test with Rattus norvegicus [8] worked out at 22.2%; in the test with Rattus norvegicus [9], 26.7%; in the test with Rattus norvegicus [10], 3.1%; in the test with Rattus norvegicus [11], 20.1%; in the test with Rattus norvegicus [12], 20%. The outcome in the test on Rattus norvegicus [6] was Active.

For `CC1=C(C(=O)Nc2ccc([N+](=O)[O-])cc2)C(c2ccc(Br)cc2)N=C(SCc2ccc(F)cc2)N1` (centres undefined), the inhibition in vivo at 10 mg/kg with Rattus norvegicus [1] worked out at 34.4%; in the test with Rattus norvegicus [2], 9.7%; with Rattus norvegicus [3] it was 38.7%; in the test with Rattus norvegicus [4] it was 5.2%; in the test on Rattus norvegicus [5], 27.2%; in the test on Rattus norvegicus [7], 12.9%. In addition, the inhibition in vivo at 10 mg/kg in the test with Rattus norvegicus [8] stood at 27.3%; in the test on Rattus norvegicus [9], 32.3%; in the test on Rattus norvegicus [10] it was 2.6%; in the test on Rattus norvegicus [11], 17.5%; in the test on Rattus norvegicus [12], 22.6%. Moreover, the result in the test on Rattus norvegicus [6] was Active.

With `CC1=C(C(=O)Nc2ccc([N+](=O)[O-])cc2)C(c2ccc(Br)cc2)N=C(SCc2ccccc2)N1` (centres undefined), the inhibition in vivo at 10 mg/kg with Rattus norvegicus [1] is 29.7%; with Rattus norvegicus [2], 8.2%; in the test on Rattus norvegicus [3], 37.6%; in the test with Rattus norvegicus [4] it was 3.6%; in the test on Rattus norvegicus [5], 27.7%; with Rattus norvegicus [7] it was 13.4%. Besides, the inhibition in vivo at 10 mg/kg in the test on Rattus norvegicus [8] came out at 21.1%; in the test with Rattus norvegicus [9], 27.2%; in the test with Rattus norvegicus [10] it was 2.1%; with Rattus norvegicus [11] it was 19.6%; with Rattus norvegicus [12], 19.5%. Besides, in the test with Rattus norvegicus [6], the outcome was Active.

Turning to `COc1ccc(C2N=C(SCc3ccc(F)cc3)NC(C)=C2C(=O)Nc2ccc(F)cc2)cc1OC` (centres undefined), the inhibition in vivo at 10 mg/kg with Rattus norvegicus [1] came to 37.9%; in the test on Rattus norvegicus [2], 11.8%; in the test on Rattus norvegicus [3], 37.1%; in the test with Rattus norvegicus [4] it was 6.7%; in the test with Rattus norvegicus [5], 28.7%; in the test with Rattus norvegicus [7] it was 15.5%. In addition, the inhibition in vivo at 10 mg/kg stood at 17% in the test with Rattus norvegicus [8]; 21% in the test on Rattus norvegicus [9]; 3.6% in the test on Rattus norvegicus [10]; 22.2% in the test with Rattus norvegicus [11]; 15.4% in the test on Rattus norvegicus [12]. Moreover, the result in the test with Rattus norvegicus [6] was Active.

Regarding `CC1=C(C(=O)Nc2ccc(Br)cc2)C(c2ccc(Cl)cc2Cl)N=C(SCc2cccc(Cl)c2)N1` (centres undefined), the inhibition in vivo at 10 mg/kg with Rattus norvegicus [1] was 18.5%; in the test with Rattus norvegicus [2], 6.2%; in the test with Rattus norvegicus [3], 20.6%; in the test on Rattus norvegicus [4], 3.1%; in the test on Rattus norvegicus [5], 15.9%; in the test with Rattus norvegicus [7], 8.8%. Also, the inhibition in vivo at 10 mg/kg in the test on Rattus norvegicus [8] amounted to 11.3%; with Rattus norvegicus [9], 15.4%; in the test on Rattus norvegicus [10], 1.5%; with Rattus norvegicus [11] it was 11.9%; with Rattus norvegicus [12] it was 7.2%. Moreover, in the test with Rattus norvegicus [6], the result was Active.

For the molecule `CC1=C(C(=O)Nc2ccc(F)cc2)C(c2ccc([N+](=O)[O-])cc2)N=C(SCc2ccc(F)cc2)N1` (centres undefined), the inhibition in vivo at 10 mg/kg came to 30.3% in the test with Rattus norvegicus [1]; 10.8% in the test on Rattus norvegicus [2]; 33% with Rattus norvegicus [3]; 5.7% in the test on Rattus norvegicus [4]; 25.6% in the test on Rattus norvegicus [5]; 17% with Rattus norvegicus [7]. Also, the inhibition in vivo at 10 mg/kg with Rattus norvegicus [8] turned out to be 19.6%; in the test with Rattus norvegicus [9], 25.6%; with Rattus norvegicus [10], 3.1%; in the test with Rattus norvegicus [11] it was 20.1%; in the test with Rattus norvegicus [12] it was 13.8%. Besides, the outcome in the test with Rattus norvegicus [6] was Active.

`CC1=C(C(=O)Nc2ccc(F)cc2)C(c2ccc([N+](=O)[O-])cc2)N=C(SCc2cccc(Cl)c2)N1` (centres undefined): the inhibition in vivo at 10 mg/kg in the test on Rattus norvegicus [1] was determined as 18.5%; in the test with Rattus norvegicus [2], 7.2%; in the test on Rattus norvegicus [3], 21.1%; with Rattus norvegicus [4], 4.1%; with Rattus norvegicus [5], 15.9%; with Rattus norvegicus [7], 9.8%. The inhibition in vivo at 10 mg/kg is 12.9% with Rattus norvegicus [8]; 16.4% with Rattus norvegicus [9]; 2.1% in the test with Rattus norvegicus [10]; 11.9% with Rattus norvegicus [11]; 10.8% in the test with Rattus norvegicus [12]. Also, the outcome with Rattus norvegicus [6] was Active.
